Screens as filed in PubChem BioAssay.
KCNQ1 act: potentiators or activators of KCNQ1 channel, primary screen, cell-based, thallium flux, high-throughput. Potassium voltage-gated channel subfamily KQT member 1 (Homo sapiens), P51787. CHO-K1 KCNQ1, thallium flux FluxOR fluorescence; stronger effect = higher value. B-score at 10 µM. 0.35% of 310,000 active. AID 2648, 2010;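 active = fluorescence ratio B-score, a plate-corrected score, at least three library SD, with initial intensity B-score within 5 SD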
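Schedule – 37 °C overnight plating, 90-min dark dye load, 20-min compound pretreatment · System – stable KCNQ1 CHO-K1 line · Probe or stimulus – thallium- and potassium-containing depolarizing buffer · Measured by – kinetic FluxOR fluorescence, 10 s baseline plus 110 s post-stimulus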
KCNK3 block: human KCNK3 channel inhibitors, primary screen, CHO cells, FluxOR thallium flux, B-score | Potassium channel subfamily K member 3 (Homo sapiens), O14649 | FluxOR fluorescence; stronger effect = lower value | B-score at 10 µM | 0.84% of 340,000 active | AID 602410, 2012;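 active = B-score under library mean minus 4 SD, starting fluorescence ratio at most library mean plus 5 SD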;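 note: more negative B-score means stronger inhibition of thallium flux through KCNK3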
KCNK9 block: KCNK9 potassium channel inhibitors, primary screen, HEK293 cells, thallium flux | FluxOR thallium flux fluorescence; stronger effect = lower value | Potassium channel subfamily K member 9 (Homo sapiens), Q9NPC2 | 1.2% of 310,000 active | B-score at 10 µM;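 active = ratio B-score over 3 SD below the library mean, with starting fluorescence within 5 SD of its mean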;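 note: negative B-score means less thallium flux so channel inhibition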
Target sequence (Q9NPC2 whole entry, looked up): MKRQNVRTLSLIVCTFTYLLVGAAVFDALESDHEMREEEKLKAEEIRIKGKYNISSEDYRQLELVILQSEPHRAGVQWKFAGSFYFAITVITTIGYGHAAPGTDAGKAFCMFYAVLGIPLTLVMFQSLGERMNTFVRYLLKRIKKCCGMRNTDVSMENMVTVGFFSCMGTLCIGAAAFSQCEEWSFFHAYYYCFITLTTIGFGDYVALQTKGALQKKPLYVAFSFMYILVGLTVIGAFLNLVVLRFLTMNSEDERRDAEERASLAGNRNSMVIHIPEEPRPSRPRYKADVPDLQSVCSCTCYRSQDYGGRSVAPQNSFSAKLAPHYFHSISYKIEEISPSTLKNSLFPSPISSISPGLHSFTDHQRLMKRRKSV
Kir21 block: inhibitors of mouse Kir2.1 inward-rectifier potassium channel; B-score at 10 µM; 0.85% of 310,000 active; HEK293-Kir2.1, FluxOR thallium flux fluorescence; stronger effect = lower value; Inward rectifier potassium channel 2 (Mus musculus), P35561;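 active = fluorescence ratio B-score at or below minus 3 SD of library scores, with starting-brightness B-score within 2 SD, cut at about -4.2 in these data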;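 note: channel flux triggered by added potassium and thallium sulfate stimulus; B-score of peak minus minimum fluorescence over baseline after thallium stimulus; more negative B-score means stronger Kir2.1 block with less thallium influx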
hERG rescue: hERG rescue from dofetilide block, primary screen, cell-based, CHO-hERG, FluxOR thallium flux, dofetilide IC70; Voltage-gated inwardly rectifying potassium channel KCNH2 (Homo sapiens), Q12809; dofetilide IC70 present; activation (rescue from dofetilide block), less the hit threshold, % at 10 µM; 0.51% of 310,000 active;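 active = activation above the mean of controls blocked by dofetilide plus 5 SD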;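 note: thallium influx through hERG after potassium depolarization seen as dye fluorescence rise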
KCNQ1 block: inhibitors of human KCNQ1 channel, primary screen, cell-based, thallium flux, high-throughput; Potassium voltage-gated channel subfamily KQT member 1 (Homo sapiens), P51787; CHO-K1 KCNQ1, FluxOR thallium flux fluorescence; stronger effect = higher value; B-score at 10 µM; 1.3% of 310,000 active; AID 2642, 2010;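 active = compounds whose thallium flux B-score, printed positive for inhibition, exceeds three library SD while starting fluorescence stays within three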;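 note: channel opened by potassium depolarization with thallium stimulus after 20 min compound exposure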
KCNK9 inh conf: KCNK9 potassium channel inhibitors, confirmation, HEK293 cells, thallium flux, duplicate | shares compounds with KCNK9 block | FluxOR thallium flux fluorescence | inhibition, % at 10 µM | 43% of 4,900 active;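 active = thallium signal inhibited by more than 5 SD of the compound-free buffer control wells, on both duplicate plates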;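 note: 0% = assay buffer control wells without compound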
Kir21 sel: mouse Kir2.1 channel inhibition, confirmation, selectivity assay for KCNK9 modulator project, cell-based, HEK293, thallium flux. shares compounds with KCNK9 block. Kir2.1 cells, FluxOR thallium flux fluorescence. inhibition, % at 10 µM. 4% of 4,900 active. AID 492993, 2010;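 active = thallium signal drop more than 5 SD beyond the mean of the no-compound control wells, seen in both duplicate plates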;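 note: signal is fluorescence rise after thallium addition divided by baseline fluorescence; plate controls were assay buffer only for no effect and full block by chlorpromazine control for full effect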
KCNK9 uninduced: thallium flux in non-induced HEK293 cells, confirmation, counter-screen for KCNK9 inhibitor project, cell-based, second counter screen, non-induced KCNK9-HEK293 | inhibition, % at 10 µM | FluxOR thallium flux | 40% of 4,900 active | shares compounds with KCNK9 block;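 active = thallium signal drop beyond 5 SD of the untreated control mean, on both duplicate plates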;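 note: plate controls were buffer only IC0 wells for no effect and SID17386958 at its maximal inhibitory level for full effect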
Numbers without * were called inactive; i = inactive; . = no result given. Only some compounds are listed: those with a hit (about 3.7% of all), similar ones and a draw of the others.

SMILES	KCNQ1 act	KCNK3 block	KCNK9 block	Kir21 block	hERG rescue	KCNQ1 block	KCNK9 inh conf	Kir21 sel	KCNK9 uninduced
O=C(Nc1ccccc1)N1CCC(C(=O)N2CCCC(C(F)(F)F)C2)CC1 (stereo not drawn)	i	i	i	1.9	-7	i	.	.	.
Fc1ccccc1N1CC(c2ccccc2)C(c2cccs2)=N1 (stereo not drawn)	i	i	-8.6*	1.9	-9	i	34%*	i	43%*
COc1ccccc1-c1ccc(SCc2ccc(C)cc2)nn1	i	i	i	0.47	-24	i	i	i	i
Cc1cccc(C(=O)Nc2ccccc2C(=O)OCC(=O)Nc2ccc(C#N)cc2)c1	i	i	-9.3*	-0.62	-15	i	32%*	i	28%*
COC(=O)NCC(C)OC(=O)Nc1cccc(Cl)c1 (stereo not drawn)	i	i	i	-0.46	-8	i	.	.	.
COc1ccccc1-c1nc(C#N)c(N2CCN(c3ccccc3)CC2)o1	i	i	-12*	1.9	-8	i	44%*	i	i
COCCNC(=O)c1ccc(-n2c(SCc3ccncc3)nc3ccccc3c2=O)cc1	i	i	i	1.1	-19	i	.	.	.
c1ccc2c(c1)CCc1ccccc1C2=C1CCNCC1	i	i	i	-3	-9	i	.	.	.
O=C(N/N=C/c1ccc(N2CCOCC2)cc1)c1ccncc1	.	i	.	.	.	.	.	.	.
Cc1ccc(C)c(OCC(O)CN2CCC(CN3C(=O)c4cccc5cccc(c45)C3=O)CC2)c1 (stereo not drawn)	i	i	i	-0.68	-22	i	i	i	i
COc1cc(OC)nc(Oc2cccc(C(F)(F)F)c2)n1	i	i	-10*	0.18	-7	i	48%*	i	38%*
Cc1nc(CSc2nsc(/C=C/N(C)C)c2C#N)cs1	i	i	i	-0.63	-9	i	.	.	.
Cc1ccc(-c2csc3ncnc(SCc4ccc(C(=O)O)cc4)c23)cc1	33*	i	i	3	15*	i	i	i	i
COc1cc(CN2CCN(c3cc(C)ccc3C)CC2)cc([N+](=O)[O-])c1O	i	.	i	0.13	-13	i	i	i	i
CCN(CC)S(=O)(=O)c1cccc(-c2nnc(SCCOc3ccc(Cl)cc3)o2)c1	i	i	-10*	-1.3	-4	i	48%*	i	i
O=C(CSc1ncccn1)NCc1ccc2c(c1)OCO2	i	i	i	1	-1	i	.	.	.
Cc1ccccc1-n1ncc2c(SCC(=O)N3c4ccccc4CC3C)ncnc21 (stereo not drawn)	i	i	i	0.41	-7	i	i	i	i
COc1cc(CC(=O)N(C)CC(=O)Nc2cc(C)ccc2C)cc(OC)c1OC	i	i	i	-1.4	-5	i	.	.	.
CCOC(=O)[C@@H]1[C@H]2COc3ccccc3[C@H]2N2C(=O)N(c3ccc(C(F)(F)F)cc3)C(=O)[C@]12C	i	i	-8.6*	-0.6	-12	i	52%*	i	34%*
Nc1nc2ccc(NC(=O)c3ccco3)cc2s1	i	i	i	0.36	-9	i	.	.	.
Cc1cc(C(=O)CSc2nc3ccc(Cl)cc3[nH]2)c(C)n1C	i	i	i	-0.72	-16	i	.	.	.
Cc1ccccc1NC(=O)COC(=O)CCC(=O)c1cccs1	.	i	.	.	.	.	.	.	.
O=C(NCC(=O)N1CCN(S(=O)(=O)c2ccccc2)CC1)c1ccc(Br)o1	i	i	i	0.53	-7	i	.	.	.
NCCCC[C@@H](C(=O)N1CCNCC1)n1cc(CCC(=O)O)nn1	i	i	i	2.3	-6	i	.	.	.
Cc1[nH][nH]c(=O)c1C(c1c(C)[nH][nH]c1=O)c1cn(Cc2ccccc2Cl)c2ccccc12	i	i	i	-0.74	-14	i	i	i	i
SMILES	KCNQ1 act	KCNK3 block	KCNK9 block	Kir21 block	hERG rescue	KCNQ1 block	KCNK9 inh conf	Kir21 sel	KCNK9 uninduced
CC(C)[C@H](NC(=O)c1ccccc1F)C(=O)OCC(=O)NC1CC1	.	i	.	.	.	.	.	.	.
Cc1ccc(S(=O)(=O)N2CCSC2C(=O)O)cc1 (stereo not drawn)	i	i	i	1.9	-18	i	.	.	.
Cc1c(N=C(N)/N=C(\N)Nc2ccccc2)c(=O)n(-c2ccccc2)n1C	i	i	i	-0.18	1	i	.	.	.
CC(=O)N1CCC(=NNS(=O)(=O)c2cccc([N+](=O)[O-])c2)CC1	.	i	.	.	.	.	.	.	.
O=C(O)c1ccc(N/N=C/c2ccc(OC(=O)c3cccc(Cl)c3)cc2)cc1	i	i	i	3.4	-2	i	.	.	.
O=C(CN1C(=O)S/C(=C\c2cccc(Cl)c2)C1=O)NCCCn1ccnc1	i	i	i	-1.4	-18	i	i	i	i
CCN1CCN(Cc2ccc(NC(=O)c3cc(NC(=O)c4cc5cccc(OC)c5o4)cc(OC)c3)cc2C(F)(F)F)CC1	i	i	i	0	-33	i	.	.	.
CCCCCC(=O)N1CCCC(c2nc(-c3ccc(OC)cc3)no2)C1 (stereo not drawn)	i	i	i	-1.1	-13	i	i	i	i
CC(=O)NC(CC(=O)N(Cc1ccccc1)c1ccc(C)cc1)c1ccccc1 (stereo not drawn)	i	i	i	-2.1	-12	i	.	.	.
O=C(OC(C(=O)Nc1cc(Cl)cc(Cl)c1)c1ccccc1)C1=COCCO1 (stereo not drawn)	i	i	i	-1.5	-8	i	.	.	.
Cc1c(Cl)cccc1NC(=O)C1CC(=O)N(C2CCCC2)C1 (stereo not drawn)	.	i	.	.	.	.	.	.	.
O=C(NCCc1ccc(F)cc1)c1cc2ccccc2oc1=O	i	i	i	0	-5	i	.	.	.
Cc1ccc(SCCN2CCN(CC(C)C)CCC2=O)cc1	i	i	i	0.04	-8	i	i	i	i
